The series can be described thus: Toxicity liver stage against HepG2, at 10uM. The format is cell-based. Set-up: test concentration 10 uM, cell line HepG2-A16-CD81EGFP. The note with it: human, HepG2-A16-CD81EGFP cells; read-out: INHIBITION
An outline of the steps:
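Uninfected HepG2-A16-CD81EGFP cells, 3 × 10^3 per well, 1536-well, plated on prespotted compound at 10 μM final, parasite-free screening media added to match infected plates; puromycin 10 μM positive, DMSO 0.5% negative; run in parallel with 48 h PbLuc assay at 37 °C, 5% CO2; viability by CellTiter-Glo luminescence, normalized to controls.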
Turning to `Cc1cc2[nH]c(=O)oc2cc1S(=O)(=O)N1C[C@@H](N(C)C)[C@H](C(C)C)C1`, the cytotoxicity at 10 µM was determined as 0.234%.

Turning to `Cc1ccc2c(c1)C(=O)NCC1(CCN(C(=O)c3cnccn3)CC1)O2`, the cytotoxicity at 10 µM is -15.8%. Regarding `CN(Cc1noc(C2CC2)n1)C1CCN(CCc2cnn(C)c2)C1` (configuration not stated), the cytotoxicity at 10 µM is -0.222%. As to `COc1ccc(CC(=O)N2CCCC(n3nc(C)cc3C)C2)cc1F` (configuration not stated), the cytotoxicity at 10 µM is -1.76%. With `O=C(NC1CCC(C(=O)N2CCSCC2)CC1)N1CCC1` (configuration not stated), the cytotoxicity at 10 µM worked out at 12.7%. Turning to `CCN(CC1CCOC1)S(=O)(=O)Cc1cc(Cl)ccc1OC` (configuration not stated), the cytotoxicity at 10 µM turned out to be 3.1%. To `CC(C)N1CCC(Cc2cncc(-c3cccc(C(=O)O)c3)n2)C1` (configuration not stated) belongs 9.11%. With `Cc1ncsc1CCN(C)Cc1cc2n(n1)CCN(Cc1ncc[nH]1)C2`, the cytotoxicity at 10 µM was -22.2%. On to `CCC1CN(Cc2nnc(C(C)C)o2)CCC(=O)N1Cc1ccccc1` (configuration not stated), for which the cytotoxicity at 10 µM worked out at 3.33%. Consider `COc1nc2c(cc1C(=O)NCCCc1nnc(N)s1)CCC2`, for which the cytotoxicity at 10 µM was 4.37%. Consider `COc1cccc(-n2nnc(C(=O)N3CCCCCC3)c2C)c1`, for which the cytotoxicity at 10 µM is -9.71%. To `CN(C)C(=O)c1nn(C)c2c1CN(Cc1ccc(F)cc1)C2` belongs -9.88%; to `Cn1nc(CNC(=O)c2ccc3c(c2)OCO3)c2c1CCOC2`, -1.82%; to `CCOc1c(Cl)cccc1NCc1cc(C)on1`, 1.04%.

On to `Cc1ccc2c(n1)N(CCn1cccn1)CCN(C1CCOCC1)C2`, for which the cytotoxicity at 10 µM is -2.83%. Turning to `CN(Cc1ccccc1)c1ncccc1CNC1CCC1`, the cytotoxicity at 10 µM came to 13.5%. To `Cc1nc(C)n(CC2CN(Cc3nccs3)Cc3nccn3C2)n1` (configuration not stated) belongs -140%; to `COc1ccc(OC)c(C2CCN(C(=O)C3CCOCC3)C2)c1` (configuration not stated), 5.6%. For the molecule `COc1cccc(OC2CN(C(=O)c3ccnc(OC)c3)C2)c1`, the cytotoxicity at 10 µM was -6.52%.

As for `CCN(C)c1cc(CNC(=O)CNC(=O)CC2CCCCC2)ccn1`, the cytotoxicity at 10 µM worked out at 2.34%.

Take `COCCOc1ccc(NC(=O)C2CC(=O)N(C)C2)cn1` (configuration not stated): the cytotoxicity at 10 µM is -5.31%.

Consider `CCc1n[nH]c(SCC(=O)N2CCc3[nH]nc(C4CCC4)c3C2)n1`, for which the cytotoxicity at 10 µM is -12.1%.

On to `CCN(CC)C1CCN(C(=O)NCc2nncn2CC)CC1`, for which the cytotoxicity at 10 µM is 2.72%. For the molecule `Cc1cc(C)n(-c2ccc(C(=O)NCC(CO)Cc3cccs3)cc2)n1` (configuration not stated), the cytotoxicity at 10 µM was determined as 6.64%.

On to `CNc1nc2c(s1)C(c1cccc(Cl)c1Cl)CC(=O)N2` (configuration not stated), for which the cytotoxicity at 10 µM was determined as 5.97%. Regarding `Cc1nnc([C@@]23CCO[C@@H]2CCN(Cc2cccc4ccccc24)C3)o1`, the cytotoxicity at 10 µM is -103%. To `CCOc1ccccc1CN(C)C(=O)CN1C(=O)OC[C@@H]1C(C)C` belongs -2.24%. With `O=C(CN1CCCC(Cn2cncn2)C1)Nc1cccnc1` (configuration not stated), the cytotoxicity at 10 µM stood at 2.01%. Take `Cc1cccc(C(=O)N2CCCN(CCCSCC#N)CC2)c1`: the cytotoxicity at 10 µM was -150%.

With `Cc1cc(CNC(=O)N2CCN(Cc3ccccc3)C[C@H]2C)on1`, the cytotoxicity at 10 µM was -131%. As for `CC(C)C(=O)N1CCN(C(=O)c2cc(C(C)C)no2)[C@H]2CS(=O)(=O)C[C@H]21`, the cytotoxicity at 10 µM was -9.43%. Regarding `Cn1nc2c(cc1=O)CN(Cc1nc(-c3cccs3)no1)CC2`, the cytotoxicity at 10 µM was -2.82%.

Turning to `Cn1cc(Cl)cc1C(=O)N1CCN(Cc2cccs2)CC1`, the cytotoxicity at 10 µM was -8.1%.

On to `CN(CCC(N)=O)Cc1cc(Br)cs1`, for which the cytotoxicity at 10 µM was -0.711%. In the case of `CC(C)Cc1nc(CN2CCN(CC(O)c3ccccc3)CC2)no1` (configuration not stated), the cytotoxicity at 10 µM is -14.4%.

For `Cc1ncc2c(n1)CN(Cc1nc(-c3ccsc3)oc1C)CC2`, the cytotoxicity at 10 µM was 1.97%. Consider `COC(=O)c1ccc(CNC(=O)Nc2ccc(=O)n(C)c2)cc1`, for which the cytotoxicity at 10 µM is -6.8%.

`Cc1cnn(CC2CCCCN2C(=O)c2ccc3c(c2)COC3)c1` (configuration not stated): the cytotoxicity at 10 µM was -24.7%. For the molecule `CCn1ccnc1CN1CCCN(C(=O)c2cnc(C)cn2)CC1`, the cytotoxicity at 10 µM was -12.3%. As to `Cc1ccc(F)cc1S(=O)(=O)NCc1cccnc1N(C)C`, the cytotoxicity at 10 µM amounted to 0.716%. For `O=C(N1CCOCC1)[C@@]12CCO[C@@H]1CCN(C1CCCCC1)C2` the value was 2.14%; for `NC(=O)C1CCN(Cc2cc3c(cc2Br)OCCO3)C1` (configuration not stated), 0.641%; for `O=C(c1cc(-n2cnnn2)ccc1Cl)N1CCOCC1`, 6.22%. Regarding `COC(=O)C(C)(C)NC(=O)c1cc2sc(N(C)C)nc2s1`, the cytotoxicity at 10 µM was -20.5%. `O=C(Nc1cccs1)N(CCO)CCOCC(F)(F)F`: the cytotoxicity at 10 µM amounted to 3.84%. Regarding `O=C(NCc1ccco1)[C@@H]1CCO[C@@H]2CCN(CC3CC3)C[C@@H]21`, the cytotoxicity at 10 µM was -78.7%. As for `O=C(Cc1ccccn1)N1CCN2C[C@H](Oc3cccc(F)c3)C[C@H]2C1`, the cytotoxicity at 10 µM turned out to be 3.94%.

For the molecule `CCCc1nc(C(=O)N2CCN(C(=O)OC)CC2)cs1`, the cytotoxicity at 10 µM is -9.85%. On to `CN(C)CCOCC1CN(C(=O)c2ccccn2)Cc2ccnn2C1` (configuration not stated), for which the cytotoxicity at 10 µM is -3.55%.

`CC(=O)NCC(=O)N1C[C@@H]2CC[C@H](Oc3ccccc3Cl)[C@@H]2C1`: the cytotoxicity at 10 µM was 9.16%. `c1coc(CN2CCc3nnc(COc4cncnc4)n3CC2)c1`: the cytotoxicity at 10 µM was found to be 4.15%. Consider `CNC(=O)C1(CCCc2ccncc2)CCCN1` (configuration not stated), for which the cytotoxicity at 10 µM was -6.46%. To `CCN1CCCC1CN(CCN(C)C)S(=O)(=O)c1ccccc1C#N` (configuration not stated) belongs -8.58%; to `Cn1cnc(S(=O)(=O)N2CCCCc3ccccc32)c1`, -4.62%; to `CC(=O)c1cccc(NC(=O)CN2CCCC(C3OCCO3)C2)c1` (configuration not stated), -3.28%. For `Cc1cccc(N2CCN(C(=O)CCc3ccsc3)C(C)C2)n1` (configuration not stated) the value was 18.4%.

For `CCn1ccnc1CN(C)c1cc(N(C)C)ncn1`, the cytotoxicity at 10 µM is -42.1%.

Take `Cc1ccccc1CCNC(=O)N1CCCC(c2nncn2C)C1` (configuration not stated): the cytotoxicity at 10 µM was -29.8%. As to `Cc1ccc(C)c(NCc2nc3n(n2)CCCCC3)c1`, the cytotoxicity at 10 µM came to 6.39%. On to `CC(C)N(C)Cc1n[nH]c2c1CCN(C(=O)c1ccc[nH]1)C2`, for which the cytotoxicity at 10 µM is -133%. As to `CN(CCCc1cc(-c2ccccc2)no1)S(C)(=O)=O`, the cytotoxicity at 10 µM was -14.4%. For `CC(C)COCC1CN(Cc2ccoc2)Cc2ncn(C)c21` (configuration not stated) the value was 4.53%; for `c1cc2c(cc1C[C@@H]1CC[C@H](CN3CCCOCC3)O1)OCO2`, -12.9%; for `CC(=O)Nc1cccc(C(=O)N(C)C(C)Cc2cc(C)ccn2)c1` (configuration not stated), 11%. Regarding `N#Cc1cccc(CN2CC3(CCCCN3c3cncnc3)CC2=O)c1` (configuration not stated), the cytotoxicity at 10 µM was 2.53%. To `Cc1n[nH]c(C2CN(Cc3csc(C4CC4)n3)CCO2)n1` (configuration not stated) belongs -0.18%. As to `Cn1cc(N2C(=O)CC[C@@H]3[C@H]2CCN3CC2CCOCC2)cn1`, the cytotoxicity at 10 µM came to 7.86%. Take `Cc1nc(NC(=O)OC(C)(C)C)sc1C#N`: the cytotoxicity at 10 µM was -10%.

`CC(C)c1nc(C2CCCN2Cc2ccccc2C#N)no1` (configuration not stated): the cytotoxicity at 10 µM was -7.62%. Regarding `Cc1cc(-c2ccc(C(C)N3CCOCC3)cc2)cnc1N` (configuration not stated), the cytotoxicity at 10 µM is -2.36%.

Regarding `CC(Cn1cccn1)NC(=O)Nc1ccc(F)cc1` (configuration not stated), the cytotoxicity at 10 µM amounted to 19.7%. Consider `CCn1cc(Br)c(C(=O)NCc2cccnc2)n1`, for which the cytotoxicity at 10 µM is -10.1%. To `Cc1n[nH]c(C2CN(C(=O)CCCn3cccn3)CCO2)n1` (configuration not stated) belongs -0.138%; to `O=C(CCO)N1CCOC2(CCCN(C(=O)c3ccco3)C2)C1` (configuration not stated), -11.7%; to `Cc1nc(COC[C@H]2CCC[C@@]23CN(C(C)C)CCO3)cs1`, -86.7%. For `NC(=O)c1cnn2c1NCC(CNCC1(c3ccccc3)CCCC1)C2` (configuration not stated) the value was -7.38%; for `CC(C)Nc1nnc(SCc2nnc(C(C)(C)C)o2)s1`, -0.386%; for `Cc1ccn(Cc2nc(C(C)OCC(C)C)no2)c(=O)c1` (configuration not stated), 5.56%.

`CCc1nc(CN(C(C)=O)C2CCN(CCc3ccncc3)C2)no1` (configuration not stated): the cytotoxicity at 10 µM is -22.3%. With `CSCc1noc(-c2nc3c([nH]2)CCCNC3=O)n1`, the cytotoxicity at 10 µM was -2.48%. Regarding `Cn1cnc(S(=O)(=O)N2CCCn3cnc(CN4CCCC4)c3C2)c1`, the cytotoxicity at 10 µM was determined as 1.27%. Take `O=C(c1ccncn1)N1C[C@H]2CCC[C@@]2(COCC2CCOCC2)C1`: the cytotoxicity at 10 µM is -79.2%. Take `Cn1nccc1C(=O)N1CC[C@]2(C[C@H](OCc3ccccn3)CO2)C1`: the cytotoxicity at 10 µM is -80.6%. Take `CCn1ccnc1CN1CCCN(C(=O)COC2CCCCC2)CC1`: the cytotoxicity at 10 µM is -11.7%. Take `CCN(C)c1ncnc2c1CCN(C(=O)c1ccsc1)CC2`: the cytotoxicity at 10 µM was -0.408%. As for `CC(C)Cc1cc(C(=O)NCCc2ccc(S(C)(=O)=O)cc2)[nH]n1`, the cytotoxicity at 10 µM was -8.93%. Consider `NC(=O)C1Cn2ccnc2C2(CCN(C(=O)NC3CCCC3)CC2)O1` (configuration not stated), for which the cytotoxicity at 10 µM is -104%. Consider `COc1cncc(-n2nc(C)c(CC(C)=O)c2C)c1`, for which the cytotoxicity at 10 µM is -12.8%.

`CN(CCc1ccccn1)C(=O)C(O)c1cc(Cl)cc(Cl)c1` (configuration not stated): the cytotoxicity at 10 µM was -5.68%. On to `O=C(Nc1nnn[nH]1)c1cc(-c2ccc(Br)s2)n[nH]1`, for which the cytotoxicity at 10 µM was -2.71%.

On to `Cc1ccc(C)c(S(=O)(=O)NC(=O)c2ccc(C)[nH]c2=O)c1`, for which the cytotoxicity at 10 µM was -1.07%. As for `COCCOc1ccc(CNc2nc3ccccc3o2)cn1`, the cytotoxicity at 10 µM worked out at 7.45%.

In the case of `COCCN1C[C@@H]2CC[C@H]1CN(C(=O)c1ccc(Cl)cc1)C2`, the cytotoxicity at 10 µM was -8.03%. For `OC1CCN(CCNc2ncc3c(n2)CCN3c2ccccc2)CC1` the value was 5.84%; for `COc1c(CNC2CCOc3c(Cl)cccc32)c(C)nn1C` (configuration not stated), 28.9%. Turning to `CC(=O)NC(C(=O)N1CCn2cncc2C1)C(C)C` (configuration not stated), the cytotoxicity at 10 µM was -14.7%. Turning to `COc1ccc(-c2cc(C(=O)NCCn3ccnc3)n(C)n2)cc1`, the cytotoxicity at 10 µM was 3.86%.

The record behind these values is ChEMBL document CHEMBL4513216, “Probing the Open Global Health Chemical Diversity Library for Multistage-Active Starting Points for Next-Generation Antimalarials” (ACS Infect Dis, 2020).
